Experiment [1] deals with T1, Angiopoietin-1 receptor (Homo sapiens, UniProt Q02763). In words: Inhibition of Tie2.
Experiment [2] relates to Mus musculus. Kind of experiment: Inhibition of bFGF-stimulated angiogenesis in Matrigel mouse model at 25 mg/kg, po after 6 days. The experiment is classed as functional. The following applies: 144 h. The gist of the method:
(§1)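 Mice bear Matrigel plugs in which angiogenesis is driven by bFGF; compound given as two doses. Control groups are untreated bFGF mice and mice without bFGF. Animals are killed after 6 days, and the heme content of the Matrigel plug is measured as the angiogenesis read-out.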

Experiment [3] concerns Mus musculus. Kind of experiment: Inhibition of bFGF-stimulated angiogenesis in Matrigel mouse model at 50 mg/kg, po after 6 days. The experiment is classed as functional. The following applies: 144 h. The gist of the method:
as §1

The nature of experiment [4]: Inhibition of GSK3. On the set-up: species or system Homo sapiens.
The target of experiment [5] is RAC-alpha serine/threonine-protein kinase (Homo sapiens, UniProt P31749). In words: Inhibition of AKT1.
RAC-alpha serine/threonine-protein kinase, sequence (P31749 whole entry): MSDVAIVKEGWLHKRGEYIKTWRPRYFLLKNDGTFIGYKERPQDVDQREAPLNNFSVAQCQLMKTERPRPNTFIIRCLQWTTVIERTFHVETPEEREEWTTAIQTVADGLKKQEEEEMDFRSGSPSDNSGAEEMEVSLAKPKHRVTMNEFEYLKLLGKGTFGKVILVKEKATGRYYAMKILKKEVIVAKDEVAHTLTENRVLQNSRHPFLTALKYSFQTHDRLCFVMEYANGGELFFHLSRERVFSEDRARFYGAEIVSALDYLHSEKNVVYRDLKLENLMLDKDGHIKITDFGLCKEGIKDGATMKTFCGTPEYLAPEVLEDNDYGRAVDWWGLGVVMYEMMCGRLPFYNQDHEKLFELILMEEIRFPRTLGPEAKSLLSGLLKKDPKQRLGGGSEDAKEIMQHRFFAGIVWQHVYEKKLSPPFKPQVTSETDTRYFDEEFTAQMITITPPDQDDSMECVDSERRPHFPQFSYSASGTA
The target in experiment [6] is Insulin-like growth factor 1 receptor (Homo sapiens, UniProt P08069). Kind of experiment: Inhibition of IGFR1.
Another experiment has as its target Insulin receptor (Homo sapiens, UniProt P06213). In words: Inhibition of INSR.
In experiment [7] the target is T2, Receptor-type tyrosine-protein kinase FLT3 (Homo sapiens, UniProt P36888).
T2 sequence (P36888 whole entry): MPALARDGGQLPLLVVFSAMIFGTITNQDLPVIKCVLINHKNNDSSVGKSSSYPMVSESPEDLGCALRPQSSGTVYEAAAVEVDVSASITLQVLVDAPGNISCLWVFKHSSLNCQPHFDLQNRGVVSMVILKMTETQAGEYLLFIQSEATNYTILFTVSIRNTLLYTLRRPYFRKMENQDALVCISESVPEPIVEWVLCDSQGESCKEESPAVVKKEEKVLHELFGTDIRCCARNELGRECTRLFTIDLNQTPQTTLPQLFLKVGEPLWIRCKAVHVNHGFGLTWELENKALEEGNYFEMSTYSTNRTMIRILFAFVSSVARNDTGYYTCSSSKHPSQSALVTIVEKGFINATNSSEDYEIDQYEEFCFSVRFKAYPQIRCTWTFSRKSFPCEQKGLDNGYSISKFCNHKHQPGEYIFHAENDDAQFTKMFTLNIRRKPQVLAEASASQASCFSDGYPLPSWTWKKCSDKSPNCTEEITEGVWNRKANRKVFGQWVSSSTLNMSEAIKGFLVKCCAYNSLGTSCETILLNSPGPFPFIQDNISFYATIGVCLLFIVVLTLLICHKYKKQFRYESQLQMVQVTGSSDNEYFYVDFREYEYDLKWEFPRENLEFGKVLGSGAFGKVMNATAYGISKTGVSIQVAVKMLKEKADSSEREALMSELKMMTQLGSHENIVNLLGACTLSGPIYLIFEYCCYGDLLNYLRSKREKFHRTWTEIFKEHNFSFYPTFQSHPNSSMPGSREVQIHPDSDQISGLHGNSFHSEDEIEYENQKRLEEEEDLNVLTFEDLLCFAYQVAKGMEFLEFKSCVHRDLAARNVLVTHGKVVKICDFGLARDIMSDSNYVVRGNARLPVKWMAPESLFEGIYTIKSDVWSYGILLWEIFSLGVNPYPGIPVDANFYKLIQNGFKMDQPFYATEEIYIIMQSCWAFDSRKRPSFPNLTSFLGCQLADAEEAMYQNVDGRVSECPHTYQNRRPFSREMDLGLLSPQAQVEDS
Kind of experiment: Inhibition of FLT3.

In experiment [8] the target is Mast/stem cell growth factor receptor Kit (Homo sapiens, UniProt P10721). In words: Inhibition of KIT.
The target of experiment [9] is Platelet-derived growth factor receptor alpha (Homo sapiens, UniProt P16234). Kind of experiment: Inhibition of PDGFRalpha.
In experiment [10] the target is Platelet-derived growth factor receptor beta (Homo sapiens, UniProt P09619). Kind of experiment: Inhibition of PDGFRbeta.
Platelet-derived growth factor receptor beta, sequence (P09619 whole entry): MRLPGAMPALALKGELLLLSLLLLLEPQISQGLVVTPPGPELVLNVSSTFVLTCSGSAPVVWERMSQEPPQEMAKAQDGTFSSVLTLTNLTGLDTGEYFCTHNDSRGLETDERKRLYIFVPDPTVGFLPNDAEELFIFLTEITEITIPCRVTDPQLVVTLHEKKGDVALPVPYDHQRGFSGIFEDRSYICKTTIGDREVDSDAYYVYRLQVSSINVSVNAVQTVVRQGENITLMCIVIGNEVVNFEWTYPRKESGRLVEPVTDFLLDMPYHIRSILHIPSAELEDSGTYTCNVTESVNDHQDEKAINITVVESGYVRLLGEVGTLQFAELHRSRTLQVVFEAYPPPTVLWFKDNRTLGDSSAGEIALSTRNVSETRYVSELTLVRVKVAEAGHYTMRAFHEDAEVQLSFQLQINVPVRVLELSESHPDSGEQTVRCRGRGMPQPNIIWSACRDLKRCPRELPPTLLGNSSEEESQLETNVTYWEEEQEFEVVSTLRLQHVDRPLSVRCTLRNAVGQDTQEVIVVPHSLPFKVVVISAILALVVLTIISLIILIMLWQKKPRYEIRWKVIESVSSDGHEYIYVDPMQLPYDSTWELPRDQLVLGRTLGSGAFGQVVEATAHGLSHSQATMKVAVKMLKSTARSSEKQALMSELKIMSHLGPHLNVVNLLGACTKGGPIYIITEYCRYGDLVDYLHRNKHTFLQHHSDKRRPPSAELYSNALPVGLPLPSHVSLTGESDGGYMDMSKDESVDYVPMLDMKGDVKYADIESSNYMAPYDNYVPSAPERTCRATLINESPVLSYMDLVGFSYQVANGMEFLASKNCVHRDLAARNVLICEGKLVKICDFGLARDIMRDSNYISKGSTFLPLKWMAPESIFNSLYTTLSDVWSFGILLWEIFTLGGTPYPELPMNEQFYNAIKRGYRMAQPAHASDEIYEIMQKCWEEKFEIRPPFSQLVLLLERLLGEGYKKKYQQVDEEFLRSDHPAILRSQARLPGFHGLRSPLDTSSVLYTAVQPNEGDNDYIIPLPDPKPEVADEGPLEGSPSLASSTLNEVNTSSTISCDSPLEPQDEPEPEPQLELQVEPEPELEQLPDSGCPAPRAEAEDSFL
For experiment [11], the target named is Vascular endothelial growth factor receptor 2 (Homo sapiens, UniProt P35968). In words: Inhibition of VEGFR2.
Experiment [12] has as its target Fibroblast growth factor receptor 1 (Homo sapiens, UniProt P11362). In words: Inhibition of FGFR1.
Experiment [13] deals with Hepatocyte growth factor receptor (Homo sapiens, UniProt P08581). Kind of experiment: Inhibition of MET.
In experiment [14] the target is Tyrosine-protein kinase ABL1 (Homo sapiens, UniProt P00519). Kind of experiment: Inhibition of Abl kinase.
Experiment [15] deals with Protein kinase C beta type (Homo sapiens, UniProt P05771). Kind of experiment: Inhibition of PKCbeta1.
Another experiment addresses MAP kinase p38 (Homo sapiens, UniProt O15264+Q15759+Q16539+P53778). Kind of experiment: Inhibition of mitogen-activated protein kinase p38. The experiment is classed as protein assay.
Experiment [16] deals with Cyclin-dependent kinase 2 (Homo sapiens, UniProt P24941). In words: Inhibition of CDK2.
For another experiment, the target named is T3, TGF-beta receptor type-1 (Homo sapiens, UniProt P36897).
T3 sequence (P36897 whole entry): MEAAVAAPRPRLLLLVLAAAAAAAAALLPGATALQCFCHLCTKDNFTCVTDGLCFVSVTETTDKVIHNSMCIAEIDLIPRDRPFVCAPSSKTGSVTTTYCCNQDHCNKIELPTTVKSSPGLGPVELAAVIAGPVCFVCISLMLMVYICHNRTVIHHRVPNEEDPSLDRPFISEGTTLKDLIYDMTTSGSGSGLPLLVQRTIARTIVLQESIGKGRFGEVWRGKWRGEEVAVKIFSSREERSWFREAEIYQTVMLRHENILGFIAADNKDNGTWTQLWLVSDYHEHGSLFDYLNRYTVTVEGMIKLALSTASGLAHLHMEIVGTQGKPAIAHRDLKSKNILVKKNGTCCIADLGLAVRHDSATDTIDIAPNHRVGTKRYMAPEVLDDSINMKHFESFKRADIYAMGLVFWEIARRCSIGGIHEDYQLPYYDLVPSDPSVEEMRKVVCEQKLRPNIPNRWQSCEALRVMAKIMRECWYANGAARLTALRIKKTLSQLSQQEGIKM

Experiment [17] has as its target Macrophage colony-stimulating factor 1 receptor (Homo sapiens, UniProt P07333).
In experiment [18] the target is T1, Angiopoietin-1 receptor. Kind of experiment: Inhibition of Tie2 at 10 uM.

Among the data in ChEMBL document CHEMBL1137478, “Optimization of triarylimidazoles for Tie2: influence of conformation on potency” (Bioorg Med Chem Lett, 2007) are IC50, inhibition in vivo and inhibition values, retold here.

What is called IC50 is the point on the concentration scale where inhibition reaches its midpoint. Read a low IC50 as inhibition by little substance. What is called inhibition in vivo is the percentage by which the read-out fell short of the control. Broadly, the inhibition is the relative decrease from the control value, in per cent.

T1 sequence (Q02763 whole entry): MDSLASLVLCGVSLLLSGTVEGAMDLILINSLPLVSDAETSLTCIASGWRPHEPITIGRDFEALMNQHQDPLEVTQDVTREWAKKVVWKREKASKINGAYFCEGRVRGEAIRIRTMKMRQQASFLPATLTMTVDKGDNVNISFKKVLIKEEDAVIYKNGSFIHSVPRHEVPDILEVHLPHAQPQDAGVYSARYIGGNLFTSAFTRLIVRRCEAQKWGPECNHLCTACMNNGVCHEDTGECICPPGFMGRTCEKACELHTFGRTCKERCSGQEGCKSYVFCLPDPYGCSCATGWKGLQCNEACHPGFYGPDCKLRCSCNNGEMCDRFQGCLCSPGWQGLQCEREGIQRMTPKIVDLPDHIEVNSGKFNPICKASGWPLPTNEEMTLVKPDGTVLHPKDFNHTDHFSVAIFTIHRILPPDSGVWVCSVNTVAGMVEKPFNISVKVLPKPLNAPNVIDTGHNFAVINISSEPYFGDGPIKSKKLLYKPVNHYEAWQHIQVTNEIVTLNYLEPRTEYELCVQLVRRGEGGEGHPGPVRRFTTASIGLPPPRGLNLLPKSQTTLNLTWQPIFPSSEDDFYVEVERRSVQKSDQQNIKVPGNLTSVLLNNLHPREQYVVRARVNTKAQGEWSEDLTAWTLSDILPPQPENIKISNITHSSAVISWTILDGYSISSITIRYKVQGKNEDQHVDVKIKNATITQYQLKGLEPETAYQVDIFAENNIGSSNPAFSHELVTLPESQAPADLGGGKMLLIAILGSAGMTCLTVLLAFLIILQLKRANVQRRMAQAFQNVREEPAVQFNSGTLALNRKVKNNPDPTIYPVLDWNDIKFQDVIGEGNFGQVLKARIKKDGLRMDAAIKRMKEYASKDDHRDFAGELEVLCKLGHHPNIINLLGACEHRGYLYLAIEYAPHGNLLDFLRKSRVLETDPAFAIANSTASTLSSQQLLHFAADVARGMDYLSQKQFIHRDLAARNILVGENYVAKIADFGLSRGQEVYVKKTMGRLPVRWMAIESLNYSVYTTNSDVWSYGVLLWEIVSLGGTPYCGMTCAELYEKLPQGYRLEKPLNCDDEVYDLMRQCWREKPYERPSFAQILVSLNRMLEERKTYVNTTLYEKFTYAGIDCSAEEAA
Macrophage colony-stimulating factor 1 receptor, sequence (P07333 whole entry): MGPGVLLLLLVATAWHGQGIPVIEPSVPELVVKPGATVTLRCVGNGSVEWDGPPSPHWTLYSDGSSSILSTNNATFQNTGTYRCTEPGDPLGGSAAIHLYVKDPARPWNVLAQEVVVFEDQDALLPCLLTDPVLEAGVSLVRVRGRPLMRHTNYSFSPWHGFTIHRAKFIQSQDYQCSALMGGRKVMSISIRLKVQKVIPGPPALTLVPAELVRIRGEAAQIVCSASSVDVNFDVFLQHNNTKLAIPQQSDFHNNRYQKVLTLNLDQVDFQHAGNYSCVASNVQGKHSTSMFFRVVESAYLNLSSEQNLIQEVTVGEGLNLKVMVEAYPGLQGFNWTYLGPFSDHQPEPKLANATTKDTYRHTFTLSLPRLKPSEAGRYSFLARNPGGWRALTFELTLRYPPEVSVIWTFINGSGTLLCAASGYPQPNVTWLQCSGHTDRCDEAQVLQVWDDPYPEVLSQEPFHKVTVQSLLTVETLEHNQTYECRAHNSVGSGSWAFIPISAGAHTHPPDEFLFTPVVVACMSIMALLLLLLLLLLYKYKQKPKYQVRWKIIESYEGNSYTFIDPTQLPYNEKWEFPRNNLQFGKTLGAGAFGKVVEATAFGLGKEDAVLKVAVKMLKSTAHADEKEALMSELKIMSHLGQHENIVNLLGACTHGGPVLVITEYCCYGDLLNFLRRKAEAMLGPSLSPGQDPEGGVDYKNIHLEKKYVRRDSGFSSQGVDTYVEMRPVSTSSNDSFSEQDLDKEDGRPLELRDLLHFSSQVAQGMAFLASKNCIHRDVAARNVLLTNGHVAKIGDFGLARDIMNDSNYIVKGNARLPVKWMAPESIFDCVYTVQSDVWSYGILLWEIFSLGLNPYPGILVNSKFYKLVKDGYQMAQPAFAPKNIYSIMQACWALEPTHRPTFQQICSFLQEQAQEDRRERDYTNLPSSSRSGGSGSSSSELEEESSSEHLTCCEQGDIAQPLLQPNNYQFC
Insulin receptor, sequence (P06213 28-758 limits assumed): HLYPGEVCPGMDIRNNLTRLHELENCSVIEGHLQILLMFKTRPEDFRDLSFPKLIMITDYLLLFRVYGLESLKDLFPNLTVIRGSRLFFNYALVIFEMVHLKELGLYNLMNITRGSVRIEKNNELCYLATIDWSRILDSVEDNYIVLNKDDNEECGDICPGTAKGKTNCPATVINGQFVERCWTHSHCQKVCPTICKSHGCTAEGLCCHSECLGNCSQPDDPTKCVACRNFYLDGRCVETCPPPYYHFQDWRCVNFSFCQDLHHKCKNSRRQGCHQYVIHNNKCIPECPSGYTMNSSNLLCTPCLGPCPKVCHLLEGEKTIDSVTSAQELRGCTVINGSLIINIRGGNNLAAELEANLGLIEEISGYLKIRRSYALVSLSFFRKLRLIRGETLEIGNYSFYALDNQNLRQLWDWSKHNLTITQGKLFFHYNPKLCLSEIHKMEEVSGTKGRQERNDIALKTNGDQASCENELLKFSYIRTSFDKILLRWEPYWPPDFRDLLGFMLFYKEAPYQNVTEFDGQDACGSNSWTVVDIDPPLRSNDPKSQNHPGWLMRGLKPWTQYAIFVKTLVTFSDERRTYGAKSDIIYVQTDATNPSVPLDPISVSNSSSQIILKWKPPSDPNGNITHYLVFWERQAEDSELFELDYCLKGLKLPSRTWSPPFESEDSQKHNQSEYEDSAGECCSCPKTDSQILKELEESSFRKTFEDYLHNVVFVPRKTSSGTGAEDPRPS
Insulin receptor, sequence (P06213 763-1382 limits assumed): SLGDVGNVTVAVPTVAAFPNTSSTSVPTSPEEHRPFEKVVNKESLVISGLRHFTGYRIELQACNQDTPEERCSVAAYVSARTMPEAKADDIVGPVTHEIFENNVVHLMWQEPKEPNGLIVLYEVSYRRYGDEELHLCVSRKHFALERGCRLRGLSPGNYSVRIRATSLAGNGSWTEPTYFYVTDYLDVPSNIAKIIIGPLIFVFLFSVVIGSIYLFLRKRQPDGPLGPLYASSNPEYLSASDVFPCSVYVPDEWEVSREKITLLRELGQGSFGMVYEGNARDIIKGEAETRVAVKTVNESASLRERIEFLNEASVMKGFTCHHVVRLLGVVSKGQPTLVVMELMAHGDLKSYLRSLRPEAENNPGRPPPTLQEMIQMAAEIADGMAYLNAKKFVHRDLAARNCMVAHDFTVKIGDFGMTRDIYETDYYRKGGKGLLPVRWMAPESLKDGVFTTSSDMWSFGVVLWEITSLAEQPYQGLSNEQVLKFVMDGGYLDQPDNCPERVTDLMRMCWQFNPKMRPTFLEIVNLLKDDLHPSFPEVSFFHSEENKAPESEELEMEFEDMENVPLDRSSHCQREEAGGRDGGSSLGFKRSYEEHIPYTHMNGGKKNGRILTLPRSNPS

Turning to `CCc1ccccc1-c1nc(-c2ccc3cc(OC)ccc3c2)c(-c2ccncc2)[nH]1`, the IC50 on Angiopoietin-1 receptor [1] turned out to be 346 nM.

The molecule `COc1ccc2cc(-c3[nH]c(-c4c(Cl)cccc4Cl)nc3-c3ccncc3)ccc2c1` yielded an IC50 against Angiopoietin-1 receptor [1] of 78 nM.

Molecule `COc1ccc2cc(-c3nc(-c4ccc(S(C)(=O)=O)cc4)[nH]c3-c3ccncc3)ccc2c1` showed a half-maximal inhibitory concentration (IC50) at Angiopoietin-1 receptor [1] of 250 nM.

In turn, `COc1ccc2cc(-c3c(-c4ccncc4)nc(-c4ccc([S+](C)[O-])cc4C)n3C)ccc2c1` (stereo not given) yielded an inhibition in vivo at 25 mg/kg in the experiment on Mus musculus [2] of 35%. 50 mg/kg produced 80% inhibition in vivo with Mus musculus [3]. Further, the IC50 in [4] is more than 30000 nM; in [5], more than 30000 nM; against Angiopoietin-1 receptor [1], 12 nM; in [6], more than 30000 nM; on Insulin receptor it was more than 30000 nM; in [7], more than 30000 nM. In addition, the half-maximal inhibitory concentration (IC50) in experiment [8] was more than 30000 nM; in [9] it was more than 30000 nM; in experiment [10], more than 30000 nM; in [11], 1500 nM; in experiment [12] it was 9700 nM; in [13] it was more than 30000 nM. Further, the IC50 in [14] is more than 30000 nM; in experiment [15] it was more than 30000 nM; at MAP kinase p38, 4100 nM; in experiment [16], more than 30000 nM; against TGF-beta receptor type-1 it was 296 nM; in [17] it was 550 nM.

`COc1ccc2cc(-c3c(-c4ccncc4)nc(-c4ccc(SC)cc4C)n3C)ccc2c1` registered a 50% inhibitory concentration (IC50) at Angiopoietin-1 receptor [1] of 335 nM.

In turn, `COc1ccc2cc(-c3nc(-c4ccc([S+](C)[O-])cc4C)[nH]c3-c3ccncc3)ccc2c1` (stereo not given) had an IC50 at Angiopoietin-1 receptor [1] of 36 nM.

In turn, `COc1ccc2cc(-c3[nH]c(-c4ccc(SC)cc4C)nc3-c3ccncc3)ccc2c1` registered an IC50 against Angiopoietin-1 receptor [1] of 1300 nM.

`COc1ccc2cc(-c3[nH]c(-c4ccc(S(C)(=O)=O)cc4C)nc3-c3ccncc3)ccc2c1`: the 50% inhibitory concentration (IC50) against Angiopoietin-1 receptor [1] came to 40 nM.

Take `COc1ccc2cc(-c3[nH]c(-c4ccc(SC)cc4Cl)nc3-c3ccncc3)ccc2c1`: on Angiopoietin-1 receptor [1], the IC50 was 1500 nM.

`COc1ccc2cc(-c3nc(-c4ccccc4F)[nH]c3-c3ccncc3)ccc2c1` showed an IC50 at Angiopoietin-1 receptor [1] of 1600 nM.

As for `COc1ccc2cc(-c3[nH]c(-c4ccccc4C)nc3-c3ccncc3)ccc2c1`, on Angiopoietin-1 receptor [1], inhibition was half-maximal at 387 nM (IC50).

With `COc1ccc2cc(-c3nc(-c4ccc([S@@+](C)[O-])cc4C)[nH]c3-c3ccncc3)ccc2c1`, at Angiopoietin-1 receptor [1], the half-maximal inhibitory concentration (IC50) stood at 22 nM.

Turning to `COc1ccc2cc(-c3nc(-c4ccc([S@+](C)[O-])cc4C)[nH]c3-c3ccncc3)ccc2c1`, the 50% inhibitory concentration (IC50) at Angiopoietin-1 receptor [1] was 95 nM.

Consider `COc1ccc2cc(-c3[nH]c(-c4ccc([S+](C)[O-])cc4Cl)nc3-c3ccncc3)ccc2c1` (stereo not given), for which, on Angiopoietin-1 receptor [1], the IC50 turned out to be 51 nM.

In turn, `COc1ccc2cc(-c3nc(-c4ccccc4Cl)[nH]c3-c3ccncc3)ccc2c1` came in with an IC50 against Angiopoietin-1 receptor [1] of 157 nM.

On to `COc1ccc2cc(-c3[nH]c(-c4ccc(S(C)(=O)=O)cc4Cl)nc3-c3ccncc3)ccc2c1`, for which the IC50 against Angiopoietin-1 receptor [1] was found to be 59 nM.

Turning to `COc1ccc2cc(-c3[nH]c(-c4ccccc4Br)nc3-c3ccncc3)ccc2c1`, on Angiopoietin-1 receptor [1], the IC50 stood at 82 nM.

Molecule `COc1ccc2cc(-c3nc(-c4ccccc4C(C)C)[nH]c3-c3ccncc3)ccc2c1` displayed an IC50 on Angiopoietin-1 receptor [1] of 836 nM.

At Angiopoietin-1 receptor [1], `COc1ccc2cc(-c3nc(-c4ccccc4C(F)(F)F)[nH]c3-c3ccncc3)ccc2c1` registered an IC50 of 260 nM.

At Angiopoietin-1 receptor [18], `COc1ccc2cc(-c3nc(-c4ccccc4)[nH]c3-c3ccncc3)ccc2c1` had an inhibition of 60%.

On Angiopoietin-1 receptor [1], `COc1ccc2cc(-c3c(-c4ccncc4)nc(-c4ccc(S(C)(=O)=O)cc4C)n3C)ccc2c1` registered an IC50 of 114 nM.
